Measured values collected from several papers.
Technique: competition with immobilised ligand
RPS6KA2 N-terminal kinase domain: Ribosomal protein S6 kinase alpha-2, N-terminal kinase domain (RPS6KA2, Homo sapiens, UniProt Q15349)
RPS6KA2 C-terminal kinase domain: Ribosomal protein S6 kinase alpha-2, C-terminal kinase domain (RPS6KA2, Homo sapiens, UniProt Q15349)

Compound | target | effect on | concentration | remaining binding
C[C@@H](c1ccc(-n2cnc3c(N)ncnc32)cc1)N1CCc2nn(C)c(Cc3ccccc3)c2C1=O | RPS6KA2 N-terminal kinase domain | binding | 0.1 µM | 96%
CS(=O)(=O)N1CCCC(NC(=O)[C@H](CCC2CCCCC2)NC(=O)c2ccc(CNC(=O)c3cnc4ccccn34)cc2)C1 (stereo partly drawn) | RPS6KA2 C-terminal kinase domain | cell-free assay | 0.1 µM | 94%
CNC(=O)[C@@H]1CC[C@@H](n2c(-c3ccc4cnccc4c3)nc3ccc(C(=O)NCc4cccc(C(N)=O)c4)cc32)C1 | RPS6KA2 C-terminal kinase domain | binding | 1 µM | 91%
C[C@@H]1CCN(c2nccc(-c3cnn4ncccc34)n2)C1 | RPS6KA2 N-terminal kinase domain | binding | 1 µM | 79%
COc1cnc(Nc2cccc(S(N)(=O)=O)c2)nc1N1CCN(c2ccccc2)C(=O)C1 | RPS6KA2 C-terminal kinase domain | binding | 1 µM | 100%
F[C@@H]1CCN(c2nccc(-c3cnn4ncccc34)n2)C1 | RPS6KA2 C-terminal kinase domain | binding | 1 µM | 91%
Nc1ncc2c(n1)-c1c([nH]c3ccc(C#CC4CC4)cc13)CCCC2 | RPS6KA2 N-terminal kinase domain | binding | 1 µM | 91%
O=C(c1ccc(Nc2nccc(-c3cc4ccccc4s3)n2)cc1)N1CCC(N2CCCC2)CC1 | RPS6KA2 C-terminal kinase domain | binding | 1 µM | 74%
Nc1cnc(N2CCc3cc(S(=O)(=O)Nc4c(F)cc(Cl)cc4F)cc(N4CCCC4=O)c32)nc1 | RPS6KA2 N-terminal kinase domain | cell-free assay | 1 µM | 88%
CN(C)c1nccc(-c2cnc3ncccn23)n1 | RPS6KA2 C-terminal kinase domain | binding | 1 µM | 91%
CCS(=O)(=O)c1cc2cc(C[C@](O)(CC(C)(C)c3ccc(F)cc3C(N)=O)C(F)(F)F)[nH]c2cn1 | RPS6KA2 C-terminal kinase domain | cell-free assay | 1 µM | 81%
COc1ncc2cc3ccccc3nc2c1C#N | RPS6KA2 N-terminal kinase domain | cell-free assay | 5 µM | 91%
CCOCCn1cc(C(=O)Nc2ccc(-n3nc(-c4cccnc4)cc3C(F)(F)F)cn2)ccc1=O | RPS6KA2 N-terminal kinase domain | cell-free assay | 1 µM | 84%
c1cncc(-c2cccc(Nc3nccc(NC4CCCCC4)n3)c2)c1 | RPS6KA2 C-terminal kinase domain | binding | 10 µM | 100%
O=C(NCCCN1CCOCC1)c1ccc(Nc2ncc(Cl)c(-c3ccc(Cl)s3)n2)cc1 | RPS6KA2 N-terminal kinase domain | binding | 1 µM | 100%
COc1cnc(Nc2cccc(S(N)(=O)=O)c2)nc1N1CCN(c2ccccc2)CC1 | RPS6KA2 N-terminal kinase domain | binding | 1 µM | 93%
CO[C@H]1CC[C@H](CNc2ccc(S(=O)(=O)NC(=O)c3ccc(N4CCN(CC5=C(c6ccc(Cl)cc6)CC(C)(C)CC5)CC4)cc3Oc3cnc4[nH]ccc4c3)cc2[N+](=O)[O-])CC1 | RPS6KA2 N-terminal kinase domain | cell-free assay | 1 µM | 97%

Compound | target | effect on | concentration | remaining binding
O=C(Nc1c[nH]nc1C(=O)NC1CCNCC1)c1cc(F)cc(F)c1 | RPS6KA2 C-terminal kinase domain | binding | 1 µM | 100%
COc1ccc2c(O[C@@H]3C[C@H]4C(=O)N[C@]5(C(=O)O)CC5/C=C\CCCCC[C@H](NC(=O)OC5CCCC5)C(=O)N4C3)cc(-c3csc(NC(=O)C(C)C)n3)nc2c1C (stereo partly drawn) | RPS6KA2 C-terminal kinase domain | cell-free assay | 1 µM | 100%
COc1ccnn2ncc(-c3ccnc(N(C)C)n3)c12 | RPS6KA2 C-terminal kinase domain | binding | 1 µM | 100%
O=C(c1ccc(Nc2ncc(Cl)c(-c3ccc(Cl)s3)n2)cc1)N1CCC(N2CCCC2)CC1 | RPS6KA2 N-terminal kinase domain | binding | 1 µM | 100%
C=CC(=O)N1CCC(C(=O)NCC(=O)N2CCN(c3nc(-c4cnc(N)nc4C(F)F)nc(N4CCOCC4)n3)CC2)CC1 | RPS6KA2 N-terminal kinase domain | binding | 1 µM | 82%
O=C(NCCCN1CCOCC1)c1ccc(Nc2nccc(-c3cc4ccccc4s3)n2)cc1 | RPS6KA2 N-terminal kinase domain | binding | 1 µM | 100%
N[C@@H]1CCN(c2nccc(-c3cnn4ncccc34)n2)C1 | RPS6KA2 N-terminal kinase domain | binding | 1 µM | 100%
Cc1cnc(Nc2ccc(C(=O)N3CCC(N4CCCC4)CC3)cc2)nc1-c1cc2ccccc2s1 | RPS6KA2 C-terminal kinase domain | binding | 1 µM | 95%
COCCOc1nc(-c2ccc(Cl)nc2)nc2c1CN(C(=O)c1ncn3ccccc13)CC2 | RPS6KA2 C-terminal kinase domain | cell-free assay | 0.1 µM | 100%
CN(CCCC(F)(F)F)c1nccc(-c2cnn3ncccc23)n1 | RPS6KA2 C-terminal kinase domain | binding | 1 µM | 100%
CN1CCN(c2cnc3c(C4CCN(C(=O)c5ccc(OC(F)(F)F)cc5N)CC4)ncnc3c2)CC1 | RPS6KA2 C-terminal kinase domain | cell-free assay | 1 µM | 100%
CCN1CCN(Cc2ccc(C(=O)Nc3ccc(C)c(Oc4ccc5c(c4)CC(=O)N5)c3)cc2C(F)(F)F)CC1 | RPS6KA2 C-terminal kinase domain | binding | 1 µM | 91%
O=C(c1ccc(Nc2ncc(Cl)c(-c3cc4ccccc4s3)n2)cc1)N1CCC(N2CCCC2)CC1 | RPS6KA2 C-terminal kinase domain | binding | 1 µM | 100%
FC(F)(F)Oc1cccc(-c2cnc3ccc(-c4ccncc4)nn23)c1 | RPS6KA2 N-terminal kinase domain | binding | 5 µM | 79%
CN(C)c1nccc(-c2cnn3ncccc23)n1 | RPS6KA2 N-terminal kinase domain | binding | 1 µM | 100%
O=C(NCC1CCOCC1)c1n[nH]cc1NC(=O)c1c(F)cccc1F | RPS6KA2 N-terminal kinase domain | binding | 1 µM | 100%
